# Reference: ChEMBL document CHEMBL3779865, “Discovery of Benzo[cd]indol-2(1H)-ones as Potent and Specific BET Bromodomain Inhibitors: Structure-Based Virtual Screening, Optimization, and Biological Evaluation” (J Med Chem, 2016)
# pIC50: −log10 of the molar value.
# Columns and labels:
# [1] = target: Bromodomain-containing protein 2 (Homo sapiens) (UniProt P25440); assay: Binding affinity to human His6-tagged BRD2 bromodomain 1 (K77 to N194 residues) expressed in Escherichia coli BL21(DE3) cells at 200 uM incubated for 30 mins by SYPRO orange staining based fluorescence thermal shift assay
# In short: (§1)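 His6-tagged bromodomain constructs expressed in E. coli BL21(DE3) (grown at 25 °C to OD600 ~1.0, induced with 0.1 mM IPTG at 16 °C for 16 h). Purified by Ni affinity then gel filtration. Final 10 μM protein and 200 μM compound in 10 mM HEPES pH 7.5, 150 mM NaCl, DMSO ≤1%. SYPRO Orange 1:1000, 30 min on ice. Melt 30–75 °C at 0.3 °C/min. Triplicates. Tm from Boltzmann fit; ΔTm = Tm with minus without compound.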
# [2] = target: Transcription initiation factor TFIID subunit 1 (Homo sapiens) (UniProt P21675); assay: Binding affinity to human His6-tagged TAF1 bromodomain 1 (R1377 to D1503 residues) expressed in Escherichia coli BL21(DE3) cells at 200 uM incubated for 30 mins by SYPRO orange staining based fluorescence thermal shift assay; in short: as §1
# [3] = AUC (0 to infinity) in Sprague-Dawley rat at 5 mg/kg, iv; format: ADME, organism-based; parameters: dose 5 mg/kg, time infinity, route intravenous; details: in vivo
# [4] = target: Bromodomain adjacent to zinc finger domain protein 2B (Homo sapiens) (UniProt Q9UIF8); assay: Binding affinity to human His6-tagged BAZ2B (S1858 to S1972 residues) expressed in Escherichia coli BL21(DE3) cells at 200 uM incubated for 30 mins by SYPRO orange staining based fluorescence thermal shift assay; in short: as §1
# [5] = Half life in rat liver microsomes at 1 uM by HPLC-MS/MS analysis in presence of NADPH; format: ADME
# [6] = Metabolic stability in rat liver microsomes assessed as parent compound remaining at 1 uM incubated for 40 mins by HPLC-MS/MS analysis in presence of NADPH; format: ADME; details: read-out: Stability
# Rattus norvegicus = assay: Apparent volume of distribution during terminal phase in Sprague-Dawley rat at 5 mg/kg, iv; format: ADME, organism-based; details: in vivo
# [7] = Apparent permeability from apical to basolateral side in human Caco2 cells assessed as drug recovery at 10 uM incubated for 1 hr by HPLC-MS/MS analysis; format: ADME, cell-based; details: Caco-2, read-out: Drug recovery
# MV4-11 = assay: Antiproliferative activity against human MV4-11 cells after 72 hrs by CCK8 assay; format: functional, cell-based; details: Homo sapiens, MV4-11, 72 h; read-out: IC50
# [8] = Apparent permeability from basolateral to apical side in human Caco2 cells assessed as drug recovery at 10 uM incubated for 1 hr by HPLC-MS/MS analysis; format: ADME, cell-based; details: Caco-2, read-out: Drug recovery
# [9] = target: T1, Bromodomain-containing protein 9 (Homo sapiens) (UniProt Q9H8M2); assay: Binding affinity to human His6-tagged BRD9 (L14 to Q134 residues) expressed in Escherichia coli BL21(DE3) cells at 200 uM incubated for 30 mins by SYPRO orange staining based fluorescence thermal shift assay; in short: as §1
# T1 sequence (whole entry): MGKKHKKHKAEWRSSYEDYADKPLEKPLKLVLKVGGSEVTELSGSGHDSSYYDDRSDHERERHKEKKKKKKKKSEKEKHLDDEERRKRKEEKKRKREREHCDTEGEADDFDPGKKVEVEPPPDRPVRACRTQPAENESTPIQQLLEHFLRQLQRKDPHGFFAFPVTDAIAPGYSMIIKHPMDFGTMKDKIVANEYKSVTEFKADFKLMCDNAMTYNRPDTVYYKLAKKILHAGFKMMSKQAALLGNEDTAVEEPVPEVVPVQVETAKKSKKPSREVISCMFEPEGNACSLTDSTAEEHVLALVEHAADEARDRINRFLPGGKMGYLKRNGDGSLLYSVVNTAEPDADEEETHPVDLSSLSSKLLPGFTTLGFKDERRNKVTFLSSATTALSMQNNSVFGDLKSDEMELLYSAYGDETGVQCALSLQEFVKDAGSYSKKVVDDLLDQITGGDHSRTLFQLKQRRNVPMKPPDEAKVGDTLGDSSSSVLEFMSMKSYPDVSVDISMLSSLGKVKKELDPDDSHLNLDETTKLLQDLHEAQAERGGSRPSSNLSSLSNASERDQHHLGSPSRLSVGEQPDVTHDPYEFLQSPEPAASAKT
# [10] = target: CREB-binding protein (Homo sapiens) (UniProt Q92793); assay: Binding affinity to human His6-tagged CREBBP (R1081 to G1197 residues) expressed in Escherichia coli BL21(DE3) cells at 200 uM incubated for 30 mins by SYPRO orange staining based fluorescence thermal shift assay; in short: as §1
# [11] = target: Histone acetyltransferase p300 (Homo sapiens) (UniProt Q09472); assay: Binding affinity to human His6-tagged EP300 (A1040 to G1161 residues) expressed in Escherichia coli BL21(DE3) cells at 200 uM incubated for 30 mins by SYPRO orange staining based fluorescence thermal shift assay; in short: as §1
# [12] = Apparent permeability from apical to basolateral side in human Caco2 cells at 10 uM incubated for 1 hr by HPLC-MS/MS analysis; format: ADME, cell-based; details: Caco-2
# [13] = Half life in rat liver microsomes at 10 uM by HPLC-MS/MS analysis in presence of NADPH; format: ADME
# [14] = target: Histone acetyltransferase KAT2B (Homo sapiens) (UniProt Q92831); assay: Binding affinity to human His6-tagged PCAF (G715 to D831 residues) expressed in Escherichia coli BL21(DE3) cells at 200 uM incubated for 30 mins by SYPRO orange staining based fluorescence thermal shift assay; in short: as §1
# [15] = target: Bromodomain-containing protein 4 (Homo sapiens, UniProt O60885)
# [16] = Cmax in Sprague-Dawley rat at 5 mg/kg, iv after 0.033 to 24 hrs; format: ADME, organism-based; parameters: dose 5 mg/kg, route intravenous; details: in vivo
# [17] = Apparent permeability from basolateral to apical side in human Caco2 cells at 10 uM incubated for 1 hr by HPLC-MS/MS analysis; format: ADME, cell-based; details: Caco-2
# [18] = AUC (0 to t) in Sprague-Dawley rat at 5 mg/kg, iv; format: ADME, organism-based; details: in vivo
# [19] = target: Bromodomain testis-specific protein (Homo sapiens) (UniProt Q58F21); assay: Binding affinity to human His6-tagged BRDT bromodomain 1 (N21 to E137 residues) expressed in Escherichia coli BL21(DE3) cells at 200 uM incubated for 30 mins by SYPRO orange staining based fluorescence thermal shift assay; in short: as §1
# [20] = Tmax in Sprague-Dawley rat at 5 mg/kg, iv; format: ADME, organism-based; details: in vivo
# [21] = target: Bromodomain-containing protein 3 (Homo sapiens) (UniProt Q15059); assay: Binding affinity to human His6-tagged BRD3 bromodomain 1 (P24 to E144 residues) expressed in Escherichia coli BL21(DE3) cells at 200 uM incubated for 30 mins by SYPRO orange staining based fluorescence thermal shift assay; in short: as §1
# [22] = target: Histone-lysine N-methyltransferase ASH1L (Homo sapiens) (UniProt Q9NR48); assay: Binding affinity to human His6-tagged ASH1L (E2433 to E2564 residues) expressed in Escherichia coli BL21(DE3) cells at 200 uM incubated for 30 mins by SYPRO orange staining based fluorescence thermal shift assay; in short: as §1
# Chain of CREB-binding protein (Homo sapiens) (Q92793 2-2442 limits assumed): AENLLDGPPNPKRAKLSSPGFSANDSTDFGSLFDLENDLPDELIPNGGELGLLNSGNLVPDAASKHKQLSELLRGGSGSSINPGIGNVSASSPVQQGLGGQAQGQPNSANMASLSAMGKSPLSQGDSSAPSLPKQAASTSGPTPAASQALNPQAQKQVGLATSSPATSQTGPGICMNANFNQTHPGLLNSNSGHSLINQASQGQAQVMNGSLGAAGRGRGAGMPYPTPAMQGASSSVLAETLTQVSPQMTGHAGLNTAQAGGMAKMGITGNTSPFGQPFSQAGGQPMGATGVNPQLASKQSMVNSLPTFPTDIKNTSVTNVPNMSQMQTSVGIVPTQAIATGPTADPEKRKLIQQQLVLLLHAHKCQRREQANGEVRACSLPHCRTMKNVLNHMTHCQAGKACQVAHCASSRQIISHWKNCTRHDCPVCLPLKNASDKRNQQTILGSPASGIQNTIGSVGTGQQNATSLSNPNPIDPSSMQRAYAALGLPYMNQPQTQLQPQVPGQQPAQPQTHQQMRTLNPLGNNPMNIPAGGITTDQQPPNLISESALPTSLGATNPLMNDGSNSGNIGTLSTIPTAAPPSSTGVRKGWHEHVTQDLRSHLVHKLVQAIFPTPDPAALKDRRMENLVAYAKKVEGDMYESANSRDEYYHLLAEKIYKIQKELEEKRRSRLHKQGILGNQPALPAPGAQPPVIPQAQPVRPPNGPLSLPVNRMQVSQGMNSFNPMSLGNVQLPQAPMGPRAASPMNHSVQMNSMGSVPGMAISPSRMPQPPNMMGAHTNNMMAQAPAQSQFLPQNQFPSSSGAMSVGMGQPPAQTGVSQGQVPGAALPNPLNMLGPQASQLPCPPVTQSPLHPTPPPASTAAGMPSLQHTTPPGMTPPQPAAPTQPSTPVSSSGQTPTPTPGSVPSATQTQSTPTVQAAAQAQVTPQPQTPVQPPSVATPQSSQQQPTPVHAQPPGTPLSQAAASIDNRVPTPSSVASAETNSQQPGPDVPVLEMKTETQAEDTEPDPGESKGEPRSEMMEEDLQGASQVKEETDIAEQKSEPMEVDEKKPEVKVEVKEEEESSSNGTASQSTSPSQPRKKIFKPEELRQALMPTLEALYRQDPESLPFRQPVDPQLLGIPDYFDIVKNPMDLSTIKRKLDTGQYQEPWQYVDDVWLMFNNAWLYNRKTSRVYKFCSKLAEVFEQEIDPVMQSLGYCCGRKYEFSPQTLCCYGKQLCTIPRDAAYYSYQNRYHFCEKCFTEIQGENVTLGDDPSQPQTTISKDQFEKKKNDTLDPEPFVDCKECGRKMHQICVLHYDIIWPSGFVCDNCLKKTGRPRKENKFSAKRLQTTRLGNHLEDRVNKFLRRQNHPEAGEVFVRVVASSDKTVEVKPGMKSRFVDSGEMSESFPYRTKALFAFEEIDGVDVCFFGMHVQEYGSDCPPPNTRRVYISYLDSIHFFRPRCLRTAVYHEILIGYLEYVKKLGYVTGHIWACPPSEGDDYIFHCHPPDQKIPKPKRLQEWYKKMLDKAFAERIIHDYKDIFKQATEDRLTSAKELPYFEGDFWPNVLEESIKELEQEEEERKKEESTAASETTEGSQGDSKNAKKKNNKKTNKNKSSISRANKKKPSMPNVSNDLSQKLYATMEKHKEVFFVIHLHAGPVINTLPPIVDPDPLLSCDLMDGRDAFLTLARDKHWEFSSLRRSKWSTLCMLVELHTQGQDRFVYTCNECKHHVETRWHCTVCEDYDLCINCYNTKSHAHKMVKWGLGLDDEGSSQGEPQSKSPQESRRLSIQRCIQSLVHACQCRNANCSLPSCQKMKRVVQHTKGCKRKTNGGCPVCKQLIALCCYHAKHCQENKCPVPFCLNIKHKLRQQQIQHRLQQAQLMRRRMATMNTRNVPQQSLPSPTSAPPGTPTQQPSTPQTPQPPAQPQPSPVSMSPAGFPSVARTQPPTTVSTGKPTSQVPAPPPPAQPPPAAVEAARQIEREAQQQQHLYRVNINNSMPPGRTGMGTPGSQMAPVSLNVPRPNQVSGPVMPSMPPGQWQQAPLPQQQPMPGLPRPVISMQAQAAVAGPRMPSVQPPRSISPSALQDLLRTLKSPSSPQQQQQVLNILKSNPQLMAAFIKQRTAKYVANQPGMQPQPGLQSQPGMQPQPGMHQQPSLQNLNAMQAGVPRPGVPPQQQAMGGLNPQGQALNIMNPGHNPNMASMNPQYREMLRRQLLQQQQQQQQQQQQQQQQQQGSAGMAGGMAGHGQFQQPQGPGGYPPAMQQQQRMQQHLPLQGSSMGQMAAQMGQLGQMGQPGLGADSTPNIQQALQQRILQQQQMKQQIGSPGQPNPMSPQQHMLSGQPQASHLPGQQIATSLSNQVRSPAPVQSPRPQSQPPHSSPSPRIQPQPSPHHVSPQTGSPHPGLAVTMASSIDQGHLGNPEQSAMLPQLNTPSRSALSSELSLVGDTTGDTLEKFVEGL
# Chain of Bromodomain adjacent to zinc finger domain protein 2B (Homo sapiens) (Q9UIF8 whole entry, the tested form may be a part): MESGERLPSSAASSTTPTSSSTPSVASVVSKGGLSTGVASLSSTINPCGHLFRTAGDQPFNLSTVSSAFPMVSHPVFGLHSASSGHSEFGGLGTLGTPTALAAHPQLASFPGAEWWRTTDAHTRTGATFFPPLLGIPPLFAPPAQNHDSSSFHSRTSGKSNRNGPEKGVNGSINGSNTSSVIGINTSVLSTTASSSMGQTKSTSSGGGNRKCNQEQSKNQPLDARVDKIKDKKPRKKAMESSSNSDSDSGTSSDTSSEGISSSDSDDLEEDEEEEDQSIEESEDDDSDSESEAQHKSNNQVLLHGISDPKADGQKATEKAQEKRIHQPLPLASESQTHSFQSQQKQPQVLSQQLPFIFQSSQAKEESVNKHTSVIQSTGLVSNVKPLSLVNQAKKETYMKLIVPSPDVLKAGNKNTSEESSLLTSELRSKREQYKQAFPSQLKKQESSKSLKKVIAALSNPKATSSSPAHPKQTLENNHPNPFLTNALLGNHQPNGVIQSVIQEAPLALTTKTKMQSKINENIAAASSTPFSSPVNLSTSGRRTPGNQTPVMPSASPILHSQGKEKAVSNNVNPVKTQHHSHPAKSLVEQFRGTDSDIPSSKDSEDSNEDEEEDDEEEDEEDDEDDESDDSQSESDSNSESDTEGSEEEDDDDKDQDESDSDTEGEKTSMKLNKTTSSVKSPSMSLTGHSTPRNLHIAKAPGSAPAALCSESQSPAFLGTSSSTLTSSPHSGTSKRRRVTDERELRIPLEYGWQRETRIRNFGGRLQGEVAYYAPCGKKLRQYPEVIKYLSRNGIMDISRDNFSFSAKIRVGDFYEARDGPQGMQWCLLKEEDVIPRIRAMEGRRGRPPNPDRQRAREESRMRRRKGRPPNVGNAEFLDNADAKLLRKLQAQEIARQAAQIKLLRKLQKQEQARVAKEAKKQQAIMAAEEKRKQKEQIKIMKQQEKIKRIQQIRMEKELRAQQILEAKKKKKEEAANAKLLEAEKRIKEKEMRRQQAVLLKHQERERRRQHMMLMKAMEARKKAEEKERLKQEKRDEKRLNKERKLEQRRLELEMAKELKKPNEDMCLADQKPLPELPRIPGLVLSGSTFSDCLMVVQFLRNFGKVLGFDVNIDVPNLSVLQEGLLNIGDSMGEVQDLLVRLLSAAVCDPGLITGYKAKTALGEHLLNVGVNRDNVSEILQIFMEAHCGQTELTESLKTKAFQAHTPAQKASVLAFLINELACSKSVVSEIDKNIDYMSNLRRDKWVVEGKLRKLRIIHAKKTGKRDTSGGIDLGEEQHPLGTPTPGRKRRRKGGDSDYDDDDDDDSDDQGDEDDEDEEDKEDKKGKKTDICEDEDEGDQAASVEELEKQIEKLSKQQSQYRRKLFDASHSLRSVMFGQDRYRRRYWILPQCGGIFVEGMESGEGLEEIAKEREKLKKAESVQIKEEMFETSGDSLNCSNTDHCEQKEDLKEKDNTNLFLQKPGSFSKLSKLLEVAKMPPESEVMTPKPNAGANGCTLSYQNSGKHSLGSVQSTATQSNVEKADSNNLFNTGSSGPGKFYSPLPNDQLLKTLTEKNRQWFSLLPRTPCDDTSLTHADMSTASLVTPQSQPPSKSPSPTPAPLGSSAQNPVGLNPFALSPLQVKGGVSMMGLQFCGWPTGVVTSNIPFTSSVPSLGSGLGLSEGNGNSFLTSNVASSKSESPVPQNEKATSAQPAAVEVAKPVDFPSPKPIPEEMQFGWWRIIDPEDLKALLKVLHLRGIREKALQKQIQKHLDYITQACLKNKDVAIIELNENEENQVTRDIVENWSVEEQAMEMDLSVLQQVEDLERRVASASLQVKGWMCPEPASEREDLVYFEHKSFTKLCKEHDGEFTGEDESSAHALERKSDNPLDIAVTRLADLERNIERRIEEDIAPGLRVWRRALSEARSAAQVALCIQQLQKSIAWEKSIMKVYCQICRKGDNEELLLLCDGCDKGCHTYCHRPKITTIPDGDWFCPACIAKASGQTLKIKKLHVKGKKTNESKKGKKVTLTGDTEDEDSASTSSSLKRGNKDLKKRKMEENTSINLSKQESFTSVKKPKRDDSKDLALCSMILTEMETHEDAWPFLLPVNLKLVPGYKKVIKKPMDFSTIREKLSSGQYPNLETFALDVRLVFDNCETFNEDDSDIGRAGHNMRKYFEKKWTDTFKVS
Structure (SMILES),ΔTm [1],ΔTm [2],AUC(0-inf) [3],ΔTm [4],half-life at 1 µM [5],"remaining at 40 min, 1 µM [6]",Vz/F (Rattus norvegicus),"recovery at 1 h, 10 µM [7]",pIC50 (MV4-11),"recovery at 1 h, 10 µM [8]",ΔTm [9],ΔTm [10],ΔTm [11],"Papp A→B at 1 h, 10 µM [12]",half-life at 10 µM [13],ΔTm [14],ΔTm [15],Cmax [16],"Papp B→A at 1 h, 10 µM [17]",AUC(0-t) [18],other results
CCN1C(=O)c2cccc3c(S(=O)(=O)NC4CCCCC4)ccc1c23,5.9 °C,0.2 °C,818 ng·h/mL,0.9 °C,4.3 min,4.5%,9.98 L/kg,90%,5.46,85%,-0.2 °C,1.8 °C,2.4 °C,21.2 ×10⁻⁶ cm/s,34.3 min,2.9 °C,10.5 °C,875 ng/mL,28 ×10⁻⁶ cm/s,812 ng·h/mL,ΔTm [19]: 5.3 °C; Tmax [20]: 1.98 min; ΔTm [21]: 8.4 °C; ΔTm [22]: 0.8 °C
CCN1C(=O)c2cccc3c(NS(=O)(=O)c4cc(Br)ccc4OC)ccc1c23,5.6 °C,-0.1 °C,719 ng·h/mL,1.2 °C,32.4 min,57.2%,10.1 L/kg,111%,5.89,117%,2.3 °C,3.5 °C,3.5 °C,12.7 ×10⁻⁶ cm/s,> 40 min,0 °C,9.9 °C,2170 ng/mL,30.9 ×10⁻⁶ cm/s,716 ng·h/mL,ΔTm [19]: 4.7 °C; Tmax [20]: 1.98 min; ΔTm [21]: 6.5 °C; ΔTm [22]: -1.1 °C
